Screening data deposited in PubChem BioAssay by several laboratories.
PPC-1+TRAIL kill: kills PPC-1 cancer cells in the presence of TRAIL; cell killing (% activity), % at 4 µM or 5 µM; PPC-1 cells + TRAIL, ATPLite viability luminescence; AID 1443; 220,000 compounds, 0.41% hits;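 active = cell killing above 50% in the first pass at 4 µM, then a duplicate retest at 5 µM averaging 50% or more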
STAT1 blocker: reduces IFN-gamma driven STAT1 reporter signal. NIH 3T3 STAT1-luciferase reporter, luminescence. inhibition, % at 5.5 µM. 200,000 compounds, 0.35% hits;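 active = inhibition above a set limit, the mean inhibition across all tested compounds plus 3 SD, cut at about 34% in these data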
STAT3 blocker: STAT3 signaling inhibition; U3A cells, IL-6 STAT3-luciferase reporter, luminescence; host cell line lacks STAT1; inhibition, % at 5.5 µM; 190,000 compounds, 0.89% hits; AID 862;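 active = inhibition above the mean inhibition across all screened compounds plus 3 SD, cut at about 44% in these data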
STAT3 activator: activators of IL-6 induced STAT3 signaling; 190,000 compounds, 0.91% hits; AID 871; activation (% of control), % at 5.6 µM; U3A cells, IL-6 STAT3-luciferase reporter, luminescence; 100% = signal with IL-6 EC80 alone;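 active = activation above the screen-wide mean of compound activation plus 3 SD, cut at about 130% in these data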
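Detection: reporter luminescence signal / Assay system: STAT1-lacking human U3A cells, STAT3 luciferase reporter / Incubation: compound pre-incubation 1 h before IL-6, then 6 h stimulation at 37 °C / Control set: IL-6-only high control / Read-out: % activation relative to IL-6 control / Probe or stimulus: Interleukin-6, 33 ng/mL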
TRAIL sens C8: sensitizes caspase-8 expressing cells to TRAIL; NB7+C8 cells + TRAIL, ATPlite viability luminescence; inhibition (viability loss, TRAIL sensitization), % at 10 µM; 360,000 compounds, 1% hits;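 active = compounds causing at least 50% loss of cell viability in the single-dose screen, relative to plate controls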
A number is an active result; . = inactive; / = not tested or not shown. A selection: hits, their analogues and other compounds. The true share with any hit is near 1.8%.

SMILES	PPC-1+TRAIL kill	STAT1 blocker	STAT3 blocker	STAT3 activator	TRAIL sens C8
O=C(/C=C/c1ccc(OC(F)F)cc1)Nc1cccc(S(=O)(=O)NC2=NCCCCC2)c1	/	/	/	/	57
Cc1csc(=O)n1CCC(=O)OCc1nnc(-c2ccc(Cl)cc2)o1	/	/	/	/	.
Oc1[nH]c(N=C2N=c3ccccc3=N2)c2ccccc12	.	/	/	/	65.1
COc1ccc2oc(-c3ccc(NC(=O)c4ccc(N5CCOCC5)c([N+](=O)[O-])c4)cc3)nc2c1	.	.	.	.	50.4
O=C(NC(=S)Nc1ccccn1)c1ccc(-c2ccccc2)cc1	/	/	/	/	78
CCN(CC)CCC(=O)N1C/C(=C/c2ccccc2)C(=O)/C(=C\c2ccccc2)C1	/	/	/	/	93
CC1CCN(c2ccc(-c3cccc(NC(=O)C(F)(F)F)c3)nn2)CC1	/	/	/	/	97
S=c1nc[nH]c2nc[nH]c12	/	/	/	/	71.0
Cn1c(O)c(N=Nc2ccccc2)c2ccccc21	/	/	/	/	.
O=C1/C(=C\c2ccccc2)CN(C(=O)CCN2CCCCC2)C/C1=C/c1ccccc1	/	/	/	/	91
CN1CCN(C(=O)C[C@@H]2C[C@H]3c4cc(NC(=O)c5cccnc5)ccc4O[C@H]3[C@H](CO)O2)CC1	/	/	/	/	.
Cc1ccc(NC2=C(Cl)C(=O)c3ccccc3C2=O)cc1	.	.	.	.	.
O=C(NC(=S)Nc1ccc(Cl)cn1)c1cccs1	.	.	.	151	72
CCC(C)c1ccc(O)c(NC(=S)NC(=O)c2cccs2)c1 (stereo not given)	/	/	/	/	58
O=C(C[C@H]1C(=O)N(CCc2ccccc2)C[C@@H]1c1ccccc1)Nc1ccccc1	/	/	/	/	.
Cc1cccc(NCc2nc3ccccc3n2Cc2ccccc2)c1	.	.	.	.	.
CCC(C)(C)C1CCc2[nH]nc(C(=O)NCc3ccc(OC)cc3)c2C1 (stereo not given)	/	/	/	/	.
Cc1cc(C)cc(N2C(=O)C=CC2=O)c1	/	/	/	/	.
Cc1csc(C(C#N)C(=O)c2cc3ccccc3o2)n1 (stereo not given)	.	.	.	.	59
O=C(COc1ccccc1)Nc1nc(-c2ccc(S(=O)(=O)N3CCOCC3)cc2)cs1	.	.	.	.	.
CCN(C(=O)c1ccc2c(c1)OCO2)C12CC3CC(CC(C3)C1)C2	/	/	/	/	.
N#CC(c1cccc(Cl)c1)c1ccc2c(C(F)(F)F)cc(C(F)(F)F)nc2n1 (stereo not given)	.	61	86	.	.
COc1ccc(OCC(=O)N/N=C(\C)c2cc3ccccc3o2)cc1	.	.	.	.	64
CCN(CC)CCn1c2ccccc2c2cnc(N)c(C#N)c21	.	.	.	169	.
COc1ccc(/C=N/NC(=O)CSCC(=O)Nc2ccccc2)cc1OC	.	.	.	.	.
SMILES	PPC-1+TRAIL kill	STAT1 blocker	STAT3 blocker	STAT3 activator	TRAIL sens C8
COc1ccccc1N1CCN(C(=O)c2noc(C)c2[N+](=O)[O-])CC1	/	/	/	/	.
COc1ccc([C@H]2CC(=O)C=C(c3ccnc4ccc(Cl)cc34)C2)cc1	/	/	/	/	.
C=CCNc1nc(NCc2ccc(NC(C)=O)cc2)c2sc(-c3ccccc3)cc2n1	/	/	/	/	64
COc1ccc(C(=O)N[C@H](C(=O)Nc2nc3ccccc3[nH]2)C(C)C)cc1	.	.	.	.	.
CN(C)c1cccc(C(=O)Nc2nc3ccccc3[nH]2)c1	/	/	/	/	83
COc1ccc(Cl)cc1S(=O)(=O)N(C)CC(=O)N1CCOCC1	/	/	/	/	.
OC(Cc1ccccc1)c1ncc(-c2ccc3ccccc3c2)[nH]1 (stereo not given)	/	/	/	/	.
O=C(Cc1ccccc1)Nc1scc(-c2ccccc2)c1C(=O)N1CCOCC1	.	.	.	.	.
COc1ccccc1C(=O)COC(=O)Cc1ccccc1F	/	/	/	/	.
O=C(/C=C/Nc1cccc(F)c1)c1ccco1	.	.	.	.	.
O=C1C=C(N2CCN(c3ccccn3)CC2)C(=O)c2c(O)ccc(O)c21	/	/	/	/	50
Cc1c(C(=O)Nc2nc3ccccc3[nH]2)oc2ccccc12	.	.	.	145	.
O=C1C=C(Nc2ccc(O)cc2)C(=O)c2ccccc21	.	/	/	/	.
CCc1cc(C(c2ccc(F)cc2)N2CCOCC2)c(NC(=O)c2ccccc2)s1 (stereo not given)	.	.	.	.	.
Cc1ccnc(NC(=O)c2ccc(C(=O)c3ccccc3)cc2)c1	/	/	/	/	69
COc1ccc(/C=C/c2nc3ccccc3n2Cc2ccccc2OC)cc1	.	.	.	.	78
COc1ccc(/C=C(\C#N)c2nc3ccccc3[nH]2)cc1O	/	/	/	/	51.8
O=C1c2ccc3c4c(ccc(c24)C(=O)N1c1cccc(O)c1)C(=O)N(c1cccc(O)c1)C3=O	.	/	/	/	49
Cc1ccc(NC2=C(N3CCOCC3)C(=O)c3ccccc3C2=O)cc1	.	.	.	.	56
CCN(CC)C(=O)Oc1ccc2c(=O)c(-c3ccc(OC)cc3)coc2c1	.	.	.	.	.
Cc1onc(C(=O)N2CCN(C(c3ccccc3)c3ccccc3)CC2)c1[N+](=O)[O-]	.	.	.	.	91.1
COc1ccccc1CNC(=O)COC(=O)Cc1c[nH]c2ccccc12	/	/	/	/	.
S=c1[nH]c2ccc(Cc3ccc4[nH]c(=S)[nH]c4c3)cc2[nH]1	/	/	/	/	.
N#CC(=C(O)COC(=O)CCCNC(=O)c1ccc(Cl)cc1)c1nc2ccccc2[nH]1	/	/	/	/	.
O=C(Nc1nc2ccccc2[nH]1)C12CC3CC(CC(C3)C1)C2	.	.	.	.	70
SMILES	PPC-1+TRAIL kill	STAT1 blocker	STAT3 blocker	STAT3 activator	TRAIL sens C8
CCCCNC(=O)C(NC(=O)c1cccs1)C(=O)c1ccccc1 (stereo not given)	/	/	/	/	.
O=C(/C=C/c1cccs1)Nc1nncs1	.	/	/	/	.
COc1ccc(C(=O)Nc2nc3ccccc3[nH]2)cc1	/	/	/	/	91
COc1ccc(N/C=C/C(=O)c2ccc3c(c2)OCO3)cc1OC	.	.	.	.	.
CCC(C(=O)O/N=C(\N)c1ccccc1)c1ccccc1 (stereo not given)	.	.	.	.	71
CCCCOc1ccc(-c2nc(=S)[nH][nH]2)cc1	.	.	.	.	61.5
CC1=CC(=O)C(C(C)C)=C/C1=C(\c1cc(C(C)C)c(OP(=O)(O)O)cc1C)c1ccccc1C(=O)O	/	/	/	/	.
CC(=O)Nc1cccc(-c2cccc3nccn23)c1	/	/	/	/	.
NNc1nc2c(F)cccc2s1	.	.	.	152.1	.
O=C(CCCN1C(=O)/C(=C\c2cccc(Br)c2)SC1=S)Nc1ccc(C(=O)O)cc1	/	/	/	/	.
Cc1cn([C@H]2C[C@H](O)[C@@H](CNS(=O)(=O)N3CCCC3)O2)c(=O)[nH]c1=O	/	/	/	/	.
CCOC(=O)c1sc2nc3c(SCC(=O)O)cc(C(=O)c4ccccc4O)cn3c(=O)c2c1C	.	.	.	.	53
Cc1nn(-c2ccccc2)c(C)c1-c1cc(C(=O)N/N=C/c2ccc(O)cc2)[nH]n1	.	/	/	/	50
CCCCOCCCNc1ncnc2c1[nH]c1ccccc12	.	41	56	.	.
Fc1cccc(/C=N/Nc2nccnc2Cl)c1	/	/	/	/	.
COc1cc(/C=C/c2nc3ccccc3c(=O)[nH]2)ccc1OC(F)F	/	/	/	/	56
Cc1ccc(C(=O)N/C(=C/c2ccc(-c3ccc([N+](=O)[O-])cc3)o2)C(=O)NCCCN(C)C)cc1	/	/	/	/	.
COc1cc(C(C)=O)ccc1OCC(=O)Nc1ccc(Cl)c(S(=O)(=O)N2CCOCC2)c1	/	/	/	/	.
CC(OC(=O)c1ccc(Br)o1)C(=O)Nc1ccc2c(c1)OCCO2 (stereo not given)	/	/	/	/	.
